# Screening data as filed in PubChem.
# Rows were chosen to be rich in hits. Some 0.62% of all compounds tested hit in one or more screens of this group.
# PMI act hi M6P = activators of human phosphomannose isomerase at near-saturating mannose 6-phosphate; AID 1216; P34949; activation factor at 20 µM; coupled PMI enzyme assay, resazurin fluorescence, 20 min; stronger effect = higher value; 1 = untreated enzyme, 0 = substrate-free blank; 190,000 compounds, 0.34% hits;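 active means activation factor of 2 or more at 20 µM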
# Target sequence (P34949 whole entry, looked up): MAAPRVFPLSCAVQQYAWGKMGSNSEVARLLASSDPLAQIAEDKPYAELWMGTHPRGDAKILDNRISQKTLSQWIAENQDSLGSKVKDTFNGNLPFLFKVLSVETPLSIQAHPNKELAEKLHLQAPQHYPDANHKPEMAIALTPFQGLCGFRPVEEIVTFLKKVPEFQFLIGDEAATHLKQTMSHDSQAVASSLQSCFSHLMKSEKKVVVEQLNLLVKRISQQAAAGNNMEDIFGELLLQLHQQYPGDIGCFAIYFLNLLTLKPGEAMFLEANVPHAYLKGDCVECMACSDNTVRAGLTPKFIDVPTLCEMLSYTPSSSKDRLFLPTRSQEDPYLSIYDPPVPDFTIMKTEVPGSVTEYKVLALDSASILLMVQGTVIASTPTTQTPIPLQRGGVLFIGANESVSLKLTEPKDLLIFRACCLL
#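 Technique: Diaphorase-driven resazurin-to-resorufin fluorescence, excitation 544, emission 590 nm | Assay system: Human PMI in coupled enzyme assay | Times: Enzyme reaction with compound 20 min at room temperature | Medium: HEPES-buffered pH 7.4 with magnesium and detergent | Reagent: Mannose-6-phosphate 1.0 mM (near-saturating) plus 0.22 mM NADP+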
# PMI act = phosphomannose isomerase (human) activation | P34949 | purified human PMI, coupled resazurin fluorescence, 20 min; stronger effect = higher value; 1 = vehicle control, 0 substrate-free wells | activation factor at 20 µM | 190,000 compounds, 0.005% hits;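 active means activation factor of 2 or more at 20 µM, relative to plate controls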
# TNAP inh no acc = blocks human TNAP activity with no phosphate acceptor present; P05186; purified TNAP, CDP-star luminescence, 30 min; AID 1012; inhibition, % at 20 µM; 200,000 compounds, 0.26% hits;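 active means tissue-nonspecific alkaline phosphatase inhibition above about 50% at 20 µM in the single-dose screen, limit read from the data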;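 further: 0% = DMSO negative control and 100% = EDTA positive control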
# TNAP inh hiacc = blocks human TNAP under high phosphate acceptor concentration. P05186. purified TNAP, CDP-star luminescence, 1 M DEA. inhibition, % at 20 µM. 200,000 compounds, 0.03% hits;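 active means over 50% inhibition of tissue-nonspecific alkaline phosphatase at 20 µM in the single-dose screen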;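 further: plate controls were DMSO wells for no effect and EDTA-quenched wells as full inhibition for full effect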
# TNAP act hiacc = increases human TNAP activity under high phosphate acceptor concentration. P05186. purified TNAP, CDP-star luminescence, 1 M DEA, 30 min; stronger effect = higher value; 0 = EDTA background, 1 = DMSO-only activity. activation factor at 20 µM. 200,000 tested, under 10 active. AID 1136;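 active means activation factor at least 2 at 20 µM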
#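 Measured by: Luminescent substrate turnover signal | Test system: Human TNAP | Input: TNAP 1/800 final | Dosing: 20 µM single point | Schedule: 30 min, room temperature | Controls: EDTA wells as negative control, DMSO wells as positive control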
# * marks the source's active call; other numbers are inactive results.
SMILES,PMI act hi M6P,PMI act,TNAP inh no acc,TNAP inh hiacc,TNAP act hiacc
CCNC(=O)CSc1nnc(-c2cc(-c3ccc(Cl)cc3)nc3ccccc23)o1,1,0.9,3.3,1.7,1
COc1cccc2c(=S)c(CCC(C)=O)c(C)[nH]c12,2.1*,1.6,-57.9,-1.7,1
Cc1cc(O)c(/C=N/OCc2ccc(Cl)cc2Cl)c(=O)o1,1,1,-8.5,0.2,1
CC(C)Sc1nc2ncnc(N)c2[nH]1,1.1,1.1,58.0*,-1.5,1
O=C(N/N=C/c1oc(O)c2ccccc12)c1ccccc1,2.4*,1.8,30.4,-5.1,1.1
CCN(CC)S(=O)(=O)c1c(OC)cc(C)c(Cl)c1C,0.9,0.9,-0.5,-2.2,1
COc1ccc(-c2nc(-c3cccc([N+](=O)[O-])c3O)cc(=O)o2)cc1OC,1,1,1.5,11.6,0.9
CCc1n[nH]c2c1/C(=N\O)CC(C)(C)C2,1.1,1,3.4,-6.6,1.1
CSc1cccc(-n2cc(-c3ccc4c(c3)OCO4)[nH]c2=O)c1,2.1*,1.5,12.4,-3.1,1
CN(CCOC(=O)c1cccc(F)c1)Cc1ccccc1,1.1,1,-16.7,-3.4,1
O=c1cc(CN2CCc3ccccc32)nc2sccn12,1.8,1.5,-28.1,-4.4,1
Brc1ccc(/C=N/Nc2ccccc2)cc1,2.4*,1.4,-6.1,-1.3,1
C/C(=N/NC(=O)C(=O)N/N=C(/C)c1ccccc1)c1ccccc1,0.9,1,-58.4,-1.3,1
Cc1ccsc1/C=c1\sc2ncnn2c1=O,1.1,1.1,83.9*,23.5,0.8
CC(C)c1ccccc1NC(=O)CNC(C)c1ccc(F)cc1 (configuration not stated),1,1,9.5,-0.9,1
Cc1cccc(N=Cc2c(O)cc(C)oc2=O)c1,1,1.1,-4.9,-1.8,1
CCOC(=O)N1C=CC=C[C@@H]2[C@@H](N3C(=O)c4ccccc4C3=O)C(=O)N21,1,1,-8.1,-5.6,1.1
CNC[C@H](O)c1ccc(O)c(O)c1,0.4,0.4,77.6*,9.0,0.9
Nc1c(Cl)ncnc1N/N=C/c1ccc2ccccc2n1,1.7,1.5,-22.4,54.2*,0.5
